Active and inactive are the calls of the source. No cut-off for these calls is given here.
Key:
Acetylcholinesterase = Acetylcholinesterase (Electrophorus electricus, UniProt O42275); experiment: Inhibition of electric eel AChE by modified Ellman's method
Procedure, shortened: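 Ellman-based assay. IC50 is the concentration giving 50% loss of AChE activity, reported as mean ± SEM from n = 3-6 experiments.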

Cholinesterase = Cholinesterase (Equus caballus, UniProt P81908); experiment: Inhibition of horse serum BuChE by modified Ellman's method
[1] = Induction of fibril destruction of amyloid beta (1-40) catalytic domain containing HHQKLVFFAED sequence by modified thioflavin T assay
[2] = Octanol-water partition coefficient, log P at pH 7.4 by RP-HPLC; type: physicochemical
Procedure, shortened: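 Reversed-phase HPLC on an endcapped RP18 column (5 µm). Eluent methanol/phosphate buffer pH 7.4 (70/30) with 0.02% N,N-dimethylhexylamine, 1.0 ml flow. Analytes at 4 µg/ml in methanol, run in duplicate. Capacity factors converted to log P through a calibration against 2-phenylethanol, benzene, dimethylaniline, toluene, biphenyl and anthracene.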

[3] = Partition coefficient, log P at pH 7.4 by shake flask method; type: physicochemical; settings: octanol/water
Procedure, shortened: (§1)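 Shake flask with octanol and phosphate buffer at the stated pH, each phase pre-saturated with the other overnight. Compound at 10^-5 mol/l in buffer-saturated octanol, absorbance (A0) read between 314 and 360 nm. Equal volumes shaken 4 h at 37 °C, left overnight, then centrifuged. Aqueous-layer absorbance (A1) read; log P = log((A0−A1)/A1).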

[4] = Partition coefficient, log P at pH 7 by shake flask method; type: physicochemical; settings: octanol/water; procedure, shortened: as §1
[5] = Partition coefficient, log P at pH 5 by shake flask method; type: physicochemical; settings: octanol/water; procedure, shortened: as §1
[6] = Partition coefficient, log P at pH 6 by shake flask method; type: physicochemical; settings: octanol/water; procedure, shortened: as §1
[7] = Inhibition of amyloid beta (1-40) fibril formation by thioflavin T formation assay
Procedure, shortened: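 HFIP-pretreated Aβ film taken up in DMSO as a 2 mM stock, stored at -20 °C for at most three days. Diluted to 100 µM final peptide in 25 mM NaH2PO4, 120 mM NaCl, 3 µM thioflavin T, 0.02% NaN3, pH 7.4. Inhibitors at 0.005–0.5 mM. Incubated at 37 °C. Fluorescence read at excitation 450 nm, emission 482 nm.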

[8] = Dissociation constant, pKa at pH 7.4; type: physicochemical
Procedure, shortened: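 Potentiometric titration: compound dissolved in 0.15 M KCl for constant ionic strength, with 30% dioxane or 80% methanol as co-solvent modifier. pH brought to 1.8 with 0.5 M HCl, then titrated with 0.5 M KOH. Dissociation constants determined at several modifier levels and pKa obtained by extrapolation of the calibration line. Electrode calibrated by blank titrations of 0.15 M KCl.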

[9] = Inhibition of fibril formation of amyloid beta (1-40) catalytic domain containing HHQKLVFFAED sequence by thioflavin T assay
[10] = Inhibition of fibril formation of amyloid beta (1-40) catalytic domain containing HHQKLVFFAED sequence at 0.5 mM by thioflavin T assay

Chain of Cholinesterase (P81908 whole entry, the tested form may be a part): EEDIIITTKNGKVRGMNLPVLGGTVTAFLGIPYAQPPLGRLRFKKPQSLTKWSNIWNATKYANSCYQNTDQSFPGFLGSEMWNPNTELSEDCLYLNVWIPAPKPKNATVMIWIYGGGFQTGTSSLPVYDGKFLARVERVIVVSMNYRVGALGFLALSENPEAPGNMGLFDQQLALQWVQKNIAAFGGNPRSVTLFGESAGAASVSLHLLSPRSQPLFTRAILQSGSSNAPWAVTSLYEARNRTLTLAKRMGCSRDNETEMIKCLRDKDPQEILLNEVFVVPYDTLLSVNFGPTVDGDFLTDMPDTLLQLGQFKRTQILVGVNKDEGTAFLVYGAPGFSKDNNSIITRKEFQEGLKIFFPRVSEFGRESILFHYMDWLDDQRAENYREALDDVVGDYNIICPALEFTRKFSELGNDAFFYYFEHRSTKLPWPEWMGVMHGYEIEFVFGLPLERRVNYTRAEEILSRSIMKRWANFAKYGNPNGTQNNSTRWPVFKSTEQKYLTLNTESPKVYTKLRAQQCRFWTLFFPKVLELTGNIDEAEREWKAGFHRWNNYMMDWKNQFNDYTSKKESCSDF
Chain of Acetylcholinesterase (O42275 whole entry): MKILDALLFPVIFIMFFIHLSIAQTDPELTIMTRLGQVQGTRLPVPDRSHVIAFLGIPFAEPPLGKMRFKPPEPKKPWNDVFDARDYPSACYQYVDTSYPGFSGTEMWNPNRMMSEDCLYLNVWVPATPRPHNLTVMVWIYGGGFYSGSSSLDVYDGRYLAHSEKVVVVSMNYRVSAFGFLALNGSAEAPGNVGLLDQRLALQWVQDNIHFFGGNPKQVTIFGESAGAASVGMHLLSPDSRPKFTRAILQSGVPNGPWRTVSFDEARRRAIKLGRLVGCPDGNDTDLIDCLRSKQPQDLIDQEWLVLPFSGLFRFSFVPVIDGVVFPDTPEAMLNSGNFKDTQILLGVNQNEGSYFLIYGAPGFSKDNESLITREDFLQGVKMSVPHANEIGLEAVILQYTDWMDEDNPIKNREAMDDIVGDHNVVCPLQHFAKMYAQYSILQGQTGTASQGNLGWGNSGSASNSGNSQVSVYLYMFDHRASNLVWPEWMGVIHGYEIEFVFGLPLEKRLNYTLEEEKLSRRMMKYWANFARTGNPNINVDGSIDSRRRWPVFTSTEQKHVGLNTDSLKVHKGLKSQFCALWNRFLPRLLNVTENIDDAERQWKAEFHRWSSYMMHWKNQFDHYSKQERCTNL

With `Clc1cccc(Cl)c1/C=N/N=c1ccn(Cc2ccccc2)cc1` the IC50 (Acetylcholinesterase) was 17.4 µM, the IC50 (Cholinesterase) was 8 µM and the Activity [1] was “Dose-dependent effect”. For the same molecule, the logP [2] was 3.5.
With `Clc1cccc(Cl)c1/C=N/N=c1ccn(Cc2c(Cl)cccc2Cl)cc1` the IC50 (Acetylcholinesterase) was 6.4 µM, the Activity [1] was “Dose-dependent effect” and the logP [2] was 4. For the same molecule, the logD [3] was 3.4, the logD [4] was 2.2 and the logD [5] was 0.8. The logD [6] was 1.5 and the inhibition [7] was “Active”.
With `Clc1cccc(Cl)c1CON=C1CCN(CCCc2ccccc2)CC1` the IC50 (Acetylcholinesterase) was 12 µM, the pKa [8] was 5.7 and the IC50 (Cholinesterase) was over 100 µM. For the same molecule, the logP [2] was 4.3.
With `Clc1cccc(Cl)c1CO/N=C/c1cc[n+](CCC[n+]2ccc(/C=N/OCc3c(Cl)cccc3Cl)cc2)cc1.[Br-].[Br-]` the IC50 (Acetylcholinesterase) was 0.34 µM, the IC50 (Cholinesterase) was 1.83 µM and the logP [2] was 0.65. For the same molecule, the inhibition [9] was “Active” and the inhibition [7] was “Active”.
Molecule `Cn1ccc(=N/N=C/c2c(Cl)cccc2Cl)cc1` has an IC50 (Acetylcholinesterase) of 739 µM, an IC50 (Cholinesterase) of 11 µM and an inhibition [10] of 60%. The Activity [1] was “inactive” and the logP [2] was 3.4.
For `Clc1cccc(Cl)c1CO/N=C/c1cc[n+](CCCc2ccccc2)cc1`, the IC50 (Acetylcholinesterase) was 0.18 µM, the IC50 (Cholinesterase) was 2.78 µM and the inhibition [9] was “Active”. For the same molecule, the inhibition [7] was “Active”.
`Nc1ccc(O)cc1` [4-AMINOPHENOL] showed an IC50 [9] of 83 µM and an IC50 [7] of 90 µM.
In the case of `Clc1cccc(Cl)c1/C=N/N=c1ccn(CCc2ccccc2)cc1`, the IC50 (Acetylcholinesterase) is reported as 56.7 µM, the IC50 (Cholinesterase) is reported as 9 µM and the Activity [1] is reported as “Dose-dependent effect”. For the same molecule, the logP [2] was 3.9 and the inhibition [9] was “Dose-dependent effect”.
With `Clc1cccc(Cl)c1/C=N/N=c1ccn(CCCc2ccccc2)cc1` the IC50 (Acetylcholinesterase) was 5.66 µM, the pKa [8] was 8.7 and the IC50 (Cholinesterase) was 10 µM. For the same molecule, the Activity [1] was “Dose-dependent effect”, the logP [2] was 3.7 and the logD [3] was 3.2. The logD [4] was 1.3, the inhibition [9] was “Dose-dependent effect” and the logD [5] was 0.7. For the same molecule, the logD [6] was 0.9 and the inhibition [7] was “Active”.
`Clc1cccc(Cl)c1CO/N=C/C1CCN(CCCc2ccccc2)CC1` gave an IC50 (Acetylcholinesterase) of 19.1 µM, a pKa [8] of 7.1 and a logP [2] of 3.6.
